Positions count from the first letter of the chain named.
Tests used:
[1] = target: T1, AR protein (AR T878A mutation) (Homo sapiens, UniProt P10275, T878A); experiment: Western blotting of AR protein in LNCaP cells; format: cell-based; settings: LNCaP cell line
T1 sequence (P10275 1-920 T878A): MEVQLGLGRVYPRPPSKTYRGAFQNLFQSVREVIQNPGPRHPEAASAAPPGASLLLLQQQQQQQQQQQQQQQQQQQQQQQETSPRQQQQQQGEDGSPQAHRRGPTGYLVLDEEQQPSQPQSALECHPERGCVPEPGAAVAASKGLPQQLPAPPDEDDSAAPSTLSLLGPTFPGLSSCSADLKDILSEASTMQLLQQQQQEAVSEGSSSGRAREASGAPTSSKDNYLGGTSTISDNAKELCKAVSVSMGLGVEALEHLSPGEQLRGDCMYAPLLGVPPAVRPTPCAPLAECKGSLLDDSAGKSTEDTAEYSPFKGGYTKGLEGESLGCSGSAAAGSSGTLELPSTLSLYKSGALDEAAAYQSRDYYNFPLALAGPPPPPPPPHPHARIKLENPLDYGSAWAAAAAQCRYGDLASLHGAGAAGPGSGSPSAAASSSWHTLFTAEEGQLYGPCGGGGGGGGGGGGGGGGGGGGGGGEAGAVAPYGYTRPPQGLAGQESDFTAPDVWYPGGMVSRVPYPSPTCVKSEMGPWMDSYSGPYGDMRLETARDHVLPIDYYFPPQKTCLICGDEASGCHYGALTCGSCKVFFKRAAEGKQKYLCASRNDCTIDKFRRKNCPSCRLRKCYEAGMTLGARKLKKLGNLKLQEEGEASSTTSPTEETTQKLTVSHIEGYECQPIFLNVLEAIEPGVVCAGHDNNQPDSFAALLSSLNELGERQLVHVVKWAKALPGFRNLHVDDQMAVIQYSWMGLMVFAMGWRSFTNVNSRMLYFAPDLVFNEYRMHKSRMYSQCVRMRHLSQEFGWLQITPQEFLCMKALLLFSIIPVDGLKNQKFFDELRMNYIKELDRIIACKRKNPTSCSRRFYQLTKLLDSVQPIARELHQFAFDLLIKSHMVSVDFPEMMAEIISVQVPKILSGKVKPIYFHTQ

AR protein [2] = target: T2, AR protein (Homo sapiens, UniProt P10275); experiment: Western blotting of AR protein in VCaP cells; format: cell-based; settings: for time within which AR protein level is effectively reduced / treatment time for near-complete AR depletion: VCaP cell line
T2 sequence (P10275 1-920): T1 sequence (P10275 1-920 T878A) with A878T

Oral exposure = format: in vivo, mice; settings: male, SCID, mouse, plasma, 10 mg/kg
Summary of the method: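 Non-tumour-bearing male SCID mice were given single oral gavage at 10 mg/kg in 100% PEG200. Three mice per time point were sacrificed at 1, 3 and 6 h. 300 μL blood was taken per animal and centrifuged at 15000 rpm for 10 min. Plasma was stored at −80 °C and quantified by validated LC-MS/MS. Values are mean ± SD.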

[3] = Oral bioavailability of ARD-61 in mice; format: in vivo; settings: mice (data not shown)
[4] = Drug concentrations in plasma and VCaP tumor tissue in SCID mice; format: in vivo; settings: VCaP tumor tissue, single 20 mg/kg PO, 6 h
Summary of the method: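 Male CB17 SCID mice carried subcutaneous VCaP xenografts (5 × 10^6 cells in 5 mg/mL Matrigel). At approximately 200 mm3 tumour volume, mice received single 20 mg/kg oral gavage in 100% PEG200. Plasma and tumour were taken at 6 and 24 h, three mice per time point. Tumours were frozen, ground in liquid nitrogen, homogenised in water:acetonitrile 4:1 at 4 °C, acetonitrile-precipitated, then assayed by validated LC-MS/MS.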

AR protein [5] = target: T2, AR protein; experiment: Pharmacodynamics: Western blot of AR protein in VCaP xenograft tumors; format: in vivo, mice
VCaP xenograft tumor = experiment: Antitumor activity in the VCaP xenograft tumor model; format: in vivo; settings: all dose levels, daily oral, entire 21 day experiment, SCID mice
[6] = single oral administration 20 mg/kg, 6 h
[7] = single oral administration 20 mg/kg, 24 h

SMILES	time within which AR protein level is effectively reduced [1]	time within which AR protein level is effectively reduced (AR protein [2])	treatment time for near-complete AR depletion [1]	treatment time for near-complete AR depletion (AR protein [2])	reduction of AR protein level in VCaP tumor tissue (AR protein [5]; [6])	reduction of AR protein level in VCaP tumor tissue (AR protein [5]; [7])	also measured
CC1(C)[C@H](NC(=O)c2ccc(N3CCC(N4CCN(c5ccc6c(c5)C(=O)N(C5CCC(=O)NC5=O)C6=O)CC4)CC3)cc2)C(C)(C)[C@H]1Oc1ccc(C#N)c(Cl)c1 (stereo partly drawn) [Compound 33, N-((1R,3R)-3-(3-Chloro-4-cyanophenoxy)-2,2,4,4-tetramethylcyclobutyl)-4-(4-(4-(2-(2,6-dioxopiperidin-3-yl)-1,3-dioxoisoindolin-5-yl)piperazin-1-yl)piperidin-1-yl)benzamide]	≤ 3 h	≤ 3 h					
CC1(C)[C@H](NC(=O)c2ccc(N3CCN(CCNc4ccc5c(c4)C(=O)N(C4CCC(=O)NC4=O)C5=O)CC3)cc2)C(C)(C)[C@H]1Oc1ccc(C#N)c(Cl)c1 (stereo partly drawn) [Compound 16, N-((1R,3R)-3-(3-Chloro-4-cyanophenoxy)-2,2,4,4-tetramethylcyclobutyl)-4-(4-(2-((2-(2,6-dioxopiperidin-3-yl)-1,3-dioxoisoindolin-5-yl)amino)ethyl)piperazin-1-yl)benzamide]							concentration at 1 h (Oral exposure): 1.6 µM; concentration at 3 h (Oral exposure): 1.2 µM; concentration at 6 h (Oral exposure): 0.8 µM
Cc1cc([C@H](C(=O)N2C[C@H](O)C[C@H]2C(=O)N[C@@H](CC(=O)N2CCC(N3CCC(C#Cc4ccc(C(=O)NC5C(C)(C)C(Oc6ccc(C#N)c(Cl)c6)C5(C)C)cc4)CC3)CC2)c2ccc(-c3scnc3C)cc2)C(C)C)on1 (stereo partly shown) [ARD-61]							oral bioavailability [3]: no oral bioavailability
CC1(C)[C@H](NC(=O)c2ccc(N3CCN(C4CCN(c5ccc6c(c5)C(=O)N(C5CCC(=O)NC5=O)C6=O)CC4)CC3)cc2)C(C)(C)[C@H]1Oc1ccc(C#N)c(Cl)c1 (stereo partly drawn) [Compound 27, N-((1R,3R)-3-(3-Chloro-4-cyanophenoxy)-2,2,4,4-tetramethylcyclobutyl)-4-(4-(1-(2-(2,6-dioxopiperidin-3-yl)-1,3-dioxoisoindolin-5-yl)piperidin-4-yl)piperazin-1-yl)benzamide]	≤ 3 h	≤ 3 h	6 h	6 h	only modestly	only modestly	tumor concentration (mean ± SD) [4]: 0.3148 ± 0.0937 µg/kg
CNC(=O)c1ccc(N2C(=S)N(c3ccc(C#N)c(C(F)(F)F)c3)C(=O)C2(C)C)cc1F [enzalutamide, reference compound]							maximum weight loss (VCaP xenograft tumor): no more than 5%
CC1(C)[C@@H](NC(=O)c2ccc(N3CCN(CC4CCN(c5ccc6c(c5)C(=O)N(C5CCC(=O)NC5=O)C6=O)CC4)CC3)cc2)C[C@@H]1Oc1ccc(C#N)c(Cl)c1 (stereo partly drawn) [Compound 43, N-((1S,3S)-3-(3-Chloro-4-cyanophenoxy)-2,2-dimethylcyclobutyl)-4-(4-((1-(2-(2,6-dioxopiperidin-3-yi)-1,3-dioxoisoindolin-5-yl)-piperidin-4-yl)methyl)piperazin-1-yl)benzamide]							times less potent than compound 28 (AR protein [2]; VCaP, AR degradation): approximately 100
CC1(C)[C@H](NC(=O)c2ccc(N3CCN(CC4CN(c5ccc6c(c5)C(=O)N(C5CCC(=O)NC5=O)C6=O)C4)CC3)cc2)C(C)(C)[C@H]1Oc1ccc(C#N)c(Cl)c1 (stereo partly drawn) [Compound 26, N-((1R,3R)-3-(3-Chloro-4-cyanophenoxy)-2,2,4,4-tetramethylcyclobutyl)-4-(4-((1-(2-(2,6-dioxopiperidin-3-yl)-1,3-dioxoisoindolin-5-yl)azetidin-3-yl)methyl)piperazin-1-yl)benzamide]	≤ 3 h	≤ 3 h	6 h	6 h	modest effect	effective in reducing the levels of AR protein	
CC1(C)[C@H](NC(=O)c2ccc(N3CCN(CC4CCN(c5ccc6c(c5)C(=O)N(C5CCC(=O)NC5=O)C6=O)CC4)CC3)cc2)C(C)(C)[C@H]1Oc1ccc(C#N)c(Cl)c1 (stereo partly drawn) [Compound 28, N-((1R,3R)-3-(3-Chloro-4-cyanophenoxy)-2,2,4,4-tetramethylcyclobutyl)-4-(4-((1-(2-(2,6-dioxopiperidin-3-yl)-1,3-dioxoisoindolin-5-yl)piperidin-4-yl)methyl)piperazin-1-yl)benzamide]	≤ 3 h	≤ 3 h	6 h	6 h	modest effect	effective in reducing the levels of AR protein	maximum weight loss (VCaP xenograft tumor): no more than 5%; reduction of AR protein level in VCaP tumor tissue (AR protein [5]; daily oral 10 mg/kg for 3 days, 3 and 6 h after last dose): effectively reduces the levels of AR protein; reduction of AR protein level in VCaP tumor tissue (AR protein [5]; daily oral 10 mg/kg for 3 days, 24 h after last dose): only a modest effect
CC1(C)[C@H](NC(=O)c2ccc(N3CCC(CN4CCN(c5ccc6c(c5)C(=O)N(C5CCC(=O)NC5=O)C6=O)CC4)CC3)cc2)C(C)(C)[C@H]1Oc1ccc(C#N)c(Cl)c1 (stereo partly drawn) [Compound 34, N-((1R,3R)-3-(3-Chloro-4-cyanophenoxy)-2,2,4,4-tetramethylcyclobutyl)-4-(4-((4-(2-(2,6-dioxopiperidin-3-yl)-1,3-dioxoisoindolin-5-yl)piperazin-1-yl)methyl)piperidin-1-yl)benzamide]	≤ 3 h	≤ 3 h	6 h	6 h			
